Assay results as given in ChEMBL document CHEMBL1132214, “Synthesis, mode of action, and biological activities of rebeccamycin bromo derivatives” (J Med Chem, 1999).
Converted amounts (≈) assume the structure as drawn.

What was measured:
CEM-SS [1] = experiment: Selective Index of against HIV -I Lai infected CEM-SS cells.; format: functional, Homo sapiens
How it was run: (§1)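 CEM-SS cells kept at 37 °C, 5% CO2 in RPMI 1640 with 10% decomplemented FBS, infected with HIV-1 Lai. Antiviral IC50 from reverse transcriptase activity of virus particles released into the medium. Cytotoxicity (CC50) measured in parallel. Selectivity index = CC50/IC50.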

P388 [2] = experiment: (§2) Ratio of IC50 of p388 and p388CPT5 cell lines; format: functional, Mus musculus
How it was run: (§3)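 Murine P388 leukaemia cells and camptothecin-resistant P388CPT5 cells were exposed to graded drug concentrations for 96 h at 37 °C. Viability was read by neutral red staining and the 50% growth-inhibitory concentration (IC50) taken for each line. The resistance ratio is IC50(P388CPT5)/IC50(P388).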

Bacillus cereus = experiment: Compound was tested for antimicrobial activity against a gram-positive bacterium Bacillus cereus; format: functional
How it was run: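 Bacillus cereus ATCC 14579 in Mueller-Hinton broth, pH 7.4, incubated 24 h at 27 °C. Compounds diluted in DMSO over 12 tubes spanning 100 to 0.05 µg/mL. MIC read from the dilution series.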

CEM-SS [3] = experiment: Compound was tested for anti-HIV activity in HIV -I Lai infected CEM-SS cells.; format: functional, cell-based; conditions: Homo sapiens; how it was run: as §1
CEM-SS [4] = experiment: The cytotoxicity was evaluated in HIV -I Lai infected CEM-SS cells.; format: functional; conditions: Homo sapiens; how it was run: as §1
P388CPT5 = experiment: In vitro inhibitory concentration against murine P388CPT5 leukemia cell proliferation; format: functional, cell-based; conditions: Mus musculus
How it was run: (§4)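 Murine P388 leukemia cells, or the camptothecin-resistant P388CPT5 subline, exposed 96 h at 37 °C to a range of drug concentrations. Viability scored by neutral red staining. IC50 taken as the concentration giving 50% growth inhibition.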

P388 [5] = experiment: In vitro inhibitory concentration against murine P388 leukemia cell proliferation; format: functional, cell-based; conditions: Mus musculus; how it was run: as §4
P388 [6] = experiment: Fraction change in percent is observed.; format: functional, Mus musculus
How it was run: (§5)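 Exponentially growing P388 cells (1.5 × 10^6 per mL) incubated with drug, usually 100 µM, for 30 min at 37 °C. Excitation 320 nm, emission 400–600 nm. Whole-cell spectrum read before centrifugation. Pellet spectrum read after one HBSS wash and resuspension in drug-free buffer. Intensities expressed relative to free rebeccamycin; fraction change is whole-cell versus free drug.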

P388 [7] = experiment: Compound was tested for drug bound to cell pellet (P388 leukemia) after centrifugation at 320 nm.; format: functional, Mus musculus; how it was run: as §5
P388 [8] = experiment: Compound was tested for drug bound to whole cells (P388 leukemia) before centrifugation at 320 nm.; format: functional, Mus musculus; how it was run: as §5
[9] = test system: DNA topoisomerase 1 (Bos taurus); experiment: Compound was tested for anti microbial activity against topoisomerase I.
[10] = as §2; format: functional; how it was run: as §3
[11] = molecular target: T1, DNA topoisomerase 1 (Mus musculus) (UniProt Q04750)
T1 sequence (whole entry): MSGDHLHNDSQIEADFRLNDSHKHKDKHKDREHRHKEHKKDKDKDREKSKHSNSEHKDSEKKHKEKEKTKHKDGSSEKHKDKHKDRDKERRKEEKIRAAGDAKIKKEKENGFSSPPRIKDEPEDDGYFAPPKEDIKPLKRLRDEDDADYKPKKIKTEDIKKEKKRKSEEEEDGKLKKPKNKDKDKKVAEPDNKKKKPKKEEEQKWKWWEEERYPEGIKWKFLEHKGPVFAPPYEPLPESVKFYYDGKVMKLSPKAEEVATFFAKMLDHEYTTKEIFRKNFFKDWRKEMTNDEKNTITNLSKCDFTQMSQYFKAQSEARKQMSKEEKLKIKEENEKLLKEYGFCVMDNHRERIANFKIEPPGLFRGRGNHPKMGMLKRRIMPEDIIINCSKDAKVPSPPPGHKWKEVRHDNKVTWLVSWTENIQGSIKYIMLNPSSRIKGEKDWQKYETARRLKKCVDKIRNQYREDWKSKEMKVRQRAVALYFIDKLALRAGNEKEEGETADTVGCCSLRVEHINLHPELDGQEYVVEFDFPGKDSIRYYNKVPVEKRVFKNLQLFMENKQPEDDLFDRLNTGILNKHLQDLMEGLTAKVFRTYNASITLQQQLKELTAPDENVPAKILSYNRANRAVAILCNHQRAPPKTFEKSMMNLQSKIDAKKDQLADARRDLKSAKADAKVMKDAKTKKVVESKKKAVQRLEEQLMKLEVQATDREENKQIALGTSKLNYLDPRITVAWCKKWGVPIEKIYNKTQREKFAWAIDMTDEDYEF

| SMILES | Selectivity index (CEM-SS [1]) | Ratio (P388 [2]) | MIC (Bacillus cereus) [µM] | IC50 (CEM-SS [3]) [nM] | CC50 (CEM-SS [4]) [nM] | IC50 (P388CPT5) [nM] | IC50 (P388 [5]) [nM] | Fraction change (P388 [6]) [%] | Activity (P388 [7]) | Whole-cell fluorescence relative to free drug (P388 [8]) | MIC [9] [µM] | Ratio [10] | MIC [11] [µM] |
| --- | --- | --- | --- | --- | --- | --- | --- | --- | --- | --- | --- | --- | --- |
| CO[C@H]1[C@H](O)[C@@H](O)[C@H](n2c3ccccc3c3c4c(c5c6ccccc6[nH]c5c32)C(=O)OC4=O)O[C@@H]1CO | >1.98 SI | >3.1 |  |  |  |  |  |  |  |  |  |  |  |
| COC1C(CO)OC(n2c3ccc(Br)cc3c3c4c(c5c6cc(Br)ccc6[nH]c5c32)C(=O)NC4=O)C(O)C1O (configuration not stated) | 4.8 | >58 | 19 (≈ 12.5 µg/mL) | 70 | 340 | > 15000 | 260 | 46 | 0.08 | 0.15 | 0.15 (≈ 0.0989 µg/mL) |  |  |
| CO[C@H]1[C@H](O)[C@@H](O)[C@H](n2c3c(Cl)cccc3c3c4c(c5c6cccc(Cl)c6[nH]c5c32)C(=O)NC4=O)O[C@@H]1CO [REBECCAMYCIN] | 2 SI | 8.5 |  |  |  |  |  | 29 | 0.81 | 1.29 |  |  |  |
| CO[C@H]1[C@H](O)[C@@H](O)[C@H](n2c3ccccc3c3c4c(c5c6ccccc6[nH]c5c32)C(=O)NC4=O)O[C@@H]1CO | 5.6 | >28 |  |  |  |  |  | -26 | 0.33 | 0.38 |  |  |  |
| CO[C@H]1[C@H](O)[C@@H](O)[C@H](n2c3ccc(Br)cc3c3c4c(c5c6cc(Br)ccc6[nH]c5c32)C(=O)OC4=O)O[C@@H]1CO | 1.9 | 8.3 |  |  |  |  |  |  |  |  |  |  |  |
| CC[C@@]1(O)C(=O)OCc2c1cc1n(c2=O)Cc2cc3ccccc3nc2-1 [CAMPTOTHECIN] |  |  |  |  |  | 2800 | 32 |  |  |  |  | 87.5 | 0.086 (≈ 0.03 µg/mL) |
| COC1C(CO)OC(n2c3ccc(Br)cc3c3c4c(c5c6cc(Br)ccc6[nH]c5c32)C(=O)N(C)C4=O)C(O)C1O (configuration not stated) | 1.3 | >3 | > 74 | 1170 | 1490 | > 15000 | 4900 | 13 | 0.24 | 0.46 | > 15 |  |  |
| CO[C@H]1[C@H](O)[C@@H](O)[C@H](n2c3c(Cl)cccc3c3c4c(c5c6cccc(Cl)c6[nH]c5c32)C(=O)N(C)C4=O)O[C@@H]1CO | 1.6 |  |  | 4900 | 8000 |  |  |  |  |  |  |  |  |
| CO[C@H]1[C@H](O)[C@@H](O)[C@H](n2c3ccccc3c3c4c(c5c6ccccc6[nH]c5c32)C(=O)N(C)C4=O)O[C@@H]1CO | 2 |  |  | 4000 | 7900 |  | 670 |  |  |  |  |  |  |
